Screening data: PubChem, several laboratories
A selection: hits, their analogues and other compounds. The true share with any hit is near 4.9%.
STAT1 inh: inhibitors of IFN-gamma induced STAT1 signaling. NIH 3T3 STAT1-luciferase reporter, luminescence. inhibition, % at 5.5 µM. 0.35% of 200,000 active. AID 920;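 active = inhibition above a set limit, the mean inhibition across all tested compounds plus 3 SD, cut at about 34% in these data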;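 also: 0% = IFN-gamma with DMSO and 100% = IFN-gamma with 300 µM nifuroxazide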
STAT3 inh: reduces IL-6 driven STAT3 reporter signal; AID 862; inhibition, % at 5.5 µM; U3A cells, IL-6 STAT3-luciferase reporter, luminescence; host cell line lacks STAT1; 0.89% of 190,000 active;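 active = inhibition above the mean inhibition across all screened compounds plus 3 SD, cut at about 44% in these data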;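 also: 0% = DMSO only wells and 100% = 100 µM nifuroxazide control wells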
STAT3 act: activators of IL-6 induced STAT3 signaling; U3A cells, IL-6 STAT3-luciferase reporter, luminescence; 100% = signal with IL-6 EC80 alone; 0.91% of 190,000 active; activation (% of control), % at 5.6 µM; AID 871;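 active = activation above the screen-wide mean of compound activation plus 3 SD, cut at about 130% in these data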;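 also: 0% = background luminescence of wells with medium and substrate only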
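Assay system – human STAT1-deficient U3A cells with stable STAT3-luciferase reporter · Also added – IL-6 (33 ng/mL) · Schedule – compound 1 h, then IL-6 6 h at 37 °C · Technique – reporter luminescence signal · Evaluation – % activation versus median of IL-6-stimulated wells · Benchmarks – IL-6-only wells as 100% reference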
NF-kB expr up: compounds increasing NF-kB expression in human neuronal cells; fold change at 12.5 µM; NF-kB reporter expression; hits give high values; AID 1239; 1.6% of 190,000 active; in the data active = fold change above about 3.3
STAT1 activator: activators of IFN-gamma induced STAT1 signaling | NIH 3T3 STAT1-luciferase reporter, luminescence; 100% = IFN-gamma alone, no compound | activation (% of control), % at 5.5 µM | 2.6% of 200,000 active | AID 932;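 active = activation above the screen-wide mean activation plus 3 SD, cut at about 130% in these data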;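 also: raw ratio to IFN-gamma control signal so 100% means no change and 0% no light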
APP 5'UTR act: activates APP 5'UTR luciferase reporter; SH-SY5Y APP 5'UTR luciferase reporter, luminescence; zero percent = DMSO vehicle wells; activation, % at 2 µM; 1% of 190,000 active; AID 1276;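 active = activation above a set limit, based on mean plus 3 SD of controls, cut at about 140% in these data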
An asterisk follows results filed as active; · = no result shown.

SMILES | STAT1 inh | STAT3 inh | STAT3 act | NF-kB expr up | STAT1 activator | APP 5'UTR act
CC(=O)N1CC(=O)N(Cc2ccccc2)/C(=C/c2ccccc2)C1=O | 0.2 | -1.7 | 104.8 | 0.82 | 99.5 | -7.6
COc1ccccc1CNc1ccc(CNc2ncn[nH]2)cc1 | -2.8 | 0.7 | 105.9 | 5.35* | 101.6 | -5.7
CC(C)P(=O)(c1cccc(C(=O)O)c1)C(C)C | 0.0 | -4.2 | 101.3 | 1.35 | 100.0 | 6.4
N#Cc1ccsc1NC(=O)CSc1ncn[nH]1 | -6.9 | 7.7 | 96.0 | 1.22 | 108.7 | -27.8
CO/N=C/c1ccc(N2CCCC2)c([N+](=O)[O-])c1 | -30.8 | 14.6 | 88.5 | 2.2 | 129.6* | 14.8
Cc1cc(C)c(C)c(OCCCN(C)C)c1 | 0.5 | 1.1 | 97.8 | 1.76 | 99.7 | -4.1
CCOc1cc(C2NN=C(c3ccc(C)cc3)S2)ccc1O (configuration not stated) | -40.2 | -4.4 | 104.4 | 4.8* | 136.0* | 58.6
Cc1ccc(Cn2ncc3c(N4CCN(C)CC4)ncnc32)cc1 | 0.1 | 10.6 | 95.4 | 0.71 | 97.9 | 9.6
COc1cc(NC(=O)c2cccs2)c(C(=O)OCC(=O)c2cc(C)n(-c3ccccc3)c2C)cc1OC | 35.7* | 69.7* | 41.9 | 0.45 | 68.5 | -21.5
Cc1ccc(N2C(=O)CC(Sc3nc4ccccc4o3)C2=O)cc1Cl (configuration not stated) | 9.4 | 5.5 | 96.9 | 0.92 | 91.6 | 2.6
O=C(COc1ccc2ccccc2c1Br)N1CCN(c2ccccn2)CC1 | -1.5 | 1.7 | 100.9 | 1.02 | 101.4 | 6.3
O=C(NN=C1CCCCCCC1)c1ccccn1 | -20.8 | -6.4 | 108.0 | 1.84 | 118.7 | 170.0*
Cc1ccc2nc(Cl)c(/C=N/n3c(C)nnc3C)cc2c1 | -6.9 | 13.2 | 91.9 | 1.3 | 104.5 | 8.9
CC(=O)Nc1ccc(S(=O)(=O)Nc2cccc(-c3csc(C)n3)c2)cc1 | 14.2 | 18.5 | 88.8 | · | 87.3 | 1.4
c1ccc(CCNc2nc3ccccc3s2)cc1 | -20.6 | 7.7 | 99.2 | 2.24 | 119.0 | 31.3
O=C(N/N=C/c1cc2c(cc1Br)OCO2)c1c[nH]c2ccccc12 | -50.7 | 14.4 | 90.0 | 0.91 | 143.4* | 93.9
CCCc1nnc(SCC(=O)N2CCCCC2C)n1CCOC (configuration not stated) | -8.1 | 2.5 | 104.1 | 1.3 | 105.5 | 19.4
COC(=O)c1c(NC(=O)c2nc3ccccc3s2)sc2c1CCN(C(C)=O)C2 | -10.6 | -8.4 | 114.7 | 0.55 | 109.6 | 11.5
COc1ccccc1N1C(=O)N(C(C)=O)C2C1Nc1ccccc1N2C (configuration not stated) | 17.5 | -34.9 | 133.6* | 1.47 | 84.0 | -6.9
O=C(CCn1cccc1)Nc1ccc(OC(F)(F)F)cc1 | 2.0 | -6.3 | 106.6 | 1.14 | 97.0 | -3.6
COC(=O)c1sc(NC(=O)c2cc(-c3ccccc3)nc3ccccc23)c(C#N)c1C | 7.2 | 48.7* | 61.7 | 1.03 | 94.2 | -7.5
COc1cccc(CN2CCN(c3nc4nonc4nc3NC3CC3)CC2)c1 | 8.4 | 10.6 | 96.8 | 0.85 | 90.3 | 6.2
O=C(Nc1cc2c(oc1=O)CCCC2=O)c1ccc(Cl)cc1 | -39.8 | 15.7 | 91.8 | 1.39 | 136.3* | 18.5
COc1ccc(-n2nc([N+](=O)[O-])c(=NCc3ccco3)n2O)cc1 | -48.5 | 2.6 | 99.5 | 2.23 | 143.2* | 72.6
CNC(=O)c1sc(-c2ccc(Cl)cc2)nc1C | -45.4 | 12.9 | 89.3 | 2.08 | 142.0* | ·
SMILES | STAT1 inh | STAT3 inh | STAT3 act | NF-kB expr up | STAT1 activator | APP 5'UTR act
COc1ccc2nc(NC(=O)C(NS(=O)(=O)c3cccc4nsnc34)C(C)C)sc2c1 (configuration not stated) | -8.2 | -4.0 | 110.9 | 0.99 | 107.4 | -9.7
CC(C)Oc1ccccc1C1Nc2ccccc2C(=O)N1c1ccc2c(c1)OCCO2 (configuration not stated) | -17.4 | -8.1 | 107.0 | 4.56* | 116.1 | 150.1*
CCOC(=O)Cn1nc(C)cc1NC(=O)c1cccnc1 | 7.7 | 20.4 | 90.3 | 1.19 | 91.3 | -12.2
COc1nc(C)ccc1-c1noc(-c2ccncc2)n1 | -33.1 | -4.2 | 107.0 | 1.8 | 130.6* | -7.8
Fc1ccc2c(Cl)c(-c3nnc(-c4cccs4)o3)sc2c1 | -18.9 | -5.3 | 110.2 | 2.32 | 118.3 | 146.3*
O=C(c1ccccc1)c1ccccc1C(=O)N1CCCC1 | 4.0 | 8.0 | 96.4 | 6.37* | 91.3 | 4.5
C=CCc1ccc(OCc2ccc(C(=O)OC)o2)c(OC)c1 | -27.0 | 3.1 | 100.3 | 3.41* | 124.8 | 3.6
CC(=O)c1sc(NC(=O)c2ccccc2F)nc1C | -24.2 | 35.6 | 76.6 | 3.47* | 121.9 | 116.4
O=C1COc2ccc(C(=O)/C=C/c3ccccc3)cc2N1 | 2.4 | 15.2 | 87.0 | 3.32* | 97.8 | 5.8
COC(=O)C(C)Oc1ccc(-c2nccc(-c3cccs3)n2)cc1 (configuration not stated) | -19.3 | 4.5 | 101.1 | 1.42 | 117.3 | 0.3
O=c1c2c3c(sc2ncn1/N=C/c1cccnc1)CCCC3 | -43.5 | -7.2 | 107.6 | 1.21 | 138.6* | 7.2
Cc1c(Cl)cccc1NC(=S)NCCc1ccc(C(F)(F)F)cc1 | 0.3 | 6.7 | 101.7 | 1.3 | 97.8 | 6.5
CCOCCCNc1ccc(-c2ccccc2)nn1 | -43.9 | 3.3 | 99.6 | 2.45 | 140.2* | 71.1
C#CCNC(=O)/C=C/c1ccc(OC)cc1 | -22.5 | 4.2 | 94.0 | 2.01 | 120.5 | 55.4
CN1CCN(c2nc(-c3ccco3)cc(C(F)(F)F)n2)CC1 | 1.6 | 22.6 | 83.6 | 1.19 | 98.5 | 1.3
O=C1NC(N2CCOCC2)=N/C1=C/c1ccc2c(c1)OCO2 | -12.9 | 7.3 | 104.3 | 1.5 | 111.1 | -0.5
CC1=C(C(=O)OCc2ccccc2)C(c2ccc(Cl)cc2Cl)NC(=O)N1CCCC(=O)O (configuration not stated) | -1.2 | -4.2 | 101.1 | 2.53 | 101.1 | -8.6
c1ccc2c(-c3csc(-c4ccncc4)n3)c[nH]c2c1 | -53.7 | -48.9 | 144.0* | 2.19 | 147.3* | 30.8
C=CCn1nc([N+](=O)[O-])nc1Sc1cccc2cccnc12 | -9.2 | -3.7 | 106.7 | 3.45* | 108.2 | -44.3
CSc1cccc(NC(=O)c2ccccn2)c1 | -48.5 | 16.2 | 89.6 | 2.63 | 142.5* | 90.3
COc1ccc(CN2C(=O)c3ccccc3C2C(=O)NC2CCCC(C)C2C)c(OC)c1 (configuration not stated) | 3.9 | 3.2 | 105.0 | 1.26 | 94.5 | 17.5
CCOC(=O)C(C(C)=O)c1c(Br)c(O)c(O)c2c(C(=O)c3ccc(C)cc3)coc12 (configuration not stated) | 6.1 | -3.5 | 104.7 | 4.46* | 94.4 | 4.7
C=C(C)COc1ccc2c3c(c(=O)oc2c1OCC(=C)C)CCC3 | 0.1 | 7.0 | 97.5 | 3.52* | 99.9 | -12.2
O=C(c1cc(COc2ccc(F)cc2F)on1)N1CCSCC1 | -43.0 | 5.6 | 97.2 | 2.56 | 137.6* | 64.5
CC/C(=N\NC(=O)c1c(-c2ccccc2)noc1C)c1ccc(C)o1 | 8.2 | 18.4 | 83.9 | 1.07 | 92.5 | 4.4
